Experimental data: ChEMBL document CHEMBL4346698, “Discovery and optimization of thienopyridine derivatives as novel urea transporter inhibitors” (Eur J Med Chem, 2019)
The source made the active and inactive calls. The calls are words filed in the database; no cut-off is given here.

What follows are compounds tested against T1, Urea transporter 1 (Homo sapiens, UniProt Q13336) (assay: Inhibition of urea transporter B in human erythrocytes incubated for 6 mins by spectrophotometric analysis based erythrocyte lysis assay).
T1 sequence (Q13336 whole entry): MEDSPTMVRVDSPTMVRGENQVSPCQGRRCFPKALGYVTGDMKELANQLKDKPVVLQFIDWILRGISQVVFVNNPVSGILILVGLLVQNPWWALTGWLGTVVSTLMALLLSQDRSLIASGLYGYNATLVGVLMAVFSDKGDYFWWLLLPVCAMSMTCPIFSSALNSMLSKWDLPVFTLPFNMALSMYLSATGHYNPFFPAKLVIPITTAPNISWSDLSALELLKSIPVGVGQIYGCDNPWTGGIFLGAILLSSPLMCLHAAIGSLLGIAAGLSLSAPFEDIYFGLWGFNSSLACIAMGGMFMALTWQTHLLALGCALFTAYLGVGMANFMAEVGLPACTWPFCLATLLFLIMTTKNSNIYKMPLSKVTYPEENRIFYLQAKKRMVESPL
Format: cell-based
For `CC(=O)c1sc2nc3ccc(C)cc3cc2c1N`, the IC50 was 1.72 µM.

Each compound was assayed on Rattus norvegicus (assay: Diuretic activity in Sprague-Dawley rat assessed as increase in urine output at 100 mg/kg, sc measured after 10 hrs).
Format: functional, organism-based
Method in brief: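 SD rats housed in metabolic cages received a subcutaneous injection of 100 mg/kg in 40% 2-hydroxypropyl-β-cyclodextrin, with the vehicle alone as control. Urine output was collected for 10 h after dosing. n=5, mean + SD.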
For `COC(=O)c1sc2nc(C)c(N)cc2c1N`, the Activity was “Active”.

What follows are compounds tested against T2, Urea transporter 1 (Rattus norvegicus, UniProt P97689) (assay: Inhibition of urea transporter B in Sprague-Dawley rat erythrocytes incubated for 6 mins by spectrophotometric analysis based erythrocyte lysis assay).
T2 sequence (P97689 whole entry): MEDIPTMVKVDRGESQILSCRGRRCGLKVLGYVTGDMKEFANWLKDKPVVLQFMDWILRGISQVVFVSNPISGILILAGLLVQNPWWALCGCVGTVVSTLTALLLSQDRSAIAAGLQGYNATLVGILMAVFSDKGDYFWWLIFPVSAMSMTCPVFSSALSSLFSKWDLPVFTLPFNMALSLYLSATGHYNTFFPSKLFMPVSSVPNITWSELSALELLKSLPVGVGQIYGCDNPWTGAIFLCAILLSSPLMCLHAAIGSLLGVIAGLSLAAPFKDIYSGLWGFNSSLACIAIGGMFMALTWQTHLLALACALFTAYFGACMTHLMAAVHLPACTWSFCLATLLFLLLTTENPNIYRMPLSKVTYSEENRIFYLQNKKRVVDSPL
Format: cell-based
Method in brief: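 Blood came from 8-week-old male SD rats. Erythrocytes were held at 2% hematocrit in hyperosmolar PBS with 1.25 M urea and 5 mM glucose for 2 h at ambient temperature. Compound in DMSO was added for 6 min, then the cells were diluted 1:10 into isotonic PBS. Lysis was read as A710 within 5 min and normalised to same-plate no-lysis (isotonic PBS) and full-lysis (water) controls.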
Compound `CCc1cc2c(N)c(C(=O)OC)sc2nc1C` has an IC50 of 0.71 µM. With `COC(=O)CC(=O)c1sc2nc3ccc(OC)cc3cc2c1N` the IC50 was > 10 µM. `COC(=O)c1sc2nc(C)c(Br)cc2c1N` gave an IC50 of 8.47 µM. In the case of `CCOC(=O)c1cnc2sc(C(=O)OC)c(N)c2c1`, the IC50 is reported as > 10 µM. `COC(=O)c1sc2nc(C)ccc2c1N` gave an IC50 of 1.3 µM. For `COc1ccc2nc3sc(C(=O)N4CCOCC4)c(N)c3cc2c1`, the IC50 was > 10 µM. In the case of `COC(=O)c1sc2nc(C)cc(C)c2c1N`, the IC50 is reported as 2.54 µM. `COC(=O)c1sc2nc(C)c(N)cc2c1N` showed an IC50 of 0.54 µM. `COC(=O)CNC(=O)c1sc2nc3ccc(OC)cc3cc2c1N` was tested, and the IC50 was > 10 µM. In the case of `CCNC(=O)c1cc2c(N)c(C(=O)OC)sc2nc1C`, the IC50 is reported as > 10 µM. Compound `COC(=O)c1sc2nc3ccc(F)cc3cc2c1N` has an IC50 of 0.16 µM. `COC(=O)c1sc2nc(C)c(OC)cc2c1N` showed an IC50 of 5.46 µM. `COC(=O)c1sc2nc3ccc(OC)cc3cc2c1N` showed an IC50 of 0.22 µM. Work on `COC(=O)c1sc2nc(C)c(NC(C)=O)cc2c1N` yielded an IC50 of 3.47 µM. In the case of `COC(=O)c1sc2nc(C)c(N(C)C)cc2c1N`, the IC50 is reported as 3.75 µM. Work on `COC(=O)c1sc2nc3c(C)cc(C)cc3cc2c1N` yielded an IC50 of 0.61 µM. For `CC(=O)c1sc2nc3ccc(C)cc3cc2c1N`, the IC50 was 3.51 µM. `COC(=O)c1sc2nc(C)c(C(C)=O)cc2c1N` gave an IC50 of 0.91 µM. `COC(=O)c1sc2nc(C)c(-c3ccccc3)cc2c1N` was tested, and the IC50 was 3.29 µM. With `COC(=O)c1sc2nc(C)cc(C(F)(F)F)c2c1N` the IC50 was 6.12 µM. With `COc1ccc2nc3sc(C(=O)O)c(N)c3cc2c1` the IC50 was > 10 µM. In the case of `COC(=O)c1sc2nc(C)c([N+](=O)[O-])cc2c1N`, the IC50 is reported as > 10 µM. `CNC(=O)c1cc2c(N)c(C(=O)OC)sc2nc1C` was tested, and the IC50 was > 10 µM. `COC(=O)c1sc2nc3ccc(Br)cc3cc2c1N` was tested, and the IC50 was 0.27 µM. `COC(=O)c1sc2nc(-c3ccccc3)ccc2c1N` was tested, and the IC50 was 3.36 µM. `COC(=O)c1sc2nc3ccccc3cc2c1N` gave an IC50 of 0.22 µM. `COc1ccc2nc3sc(S(=O)(=O)N(C)C)c(N)c3cc2c1` was tested, and the IC50 was > 10 µM. `COc1ccc2nc3sc(C(C)=O)c(N)c3cc2c1` gave an IC50 of 1.63 µM. For `CNC(=O)c1sc2nc3ccc(OC)cc3cc2c1N`, the IC50 was > 10 µM. With `COC(=O)c1sc2nc(C)c(NS(C)(=O)=O)cc2c1N` the IC50 was 6.42 µM. `CCOC(=O)c1sc2nc3ccc(OC)cc3cc2c1N` was tested, and the IC50 was > 10 µM. For `COC(=O)c1sc2nc(C)c(C(=O)N3CCOCC3)cc2c1N`, the IC50 was > 10 µM. For `COC(=O)c1sc2nc(C)c(F)cc2c1N`, the IC50 was > 10 µM. `COc1ccc2nc3sc(C(N)=O)c(N)c3cc2c1` was tested, and the IC50 was > 10 µM. For `COC(=O)c1sc2nc(C(=O)N3CCOCC3)ccc2c1N`, the IC50 was > 10 µM. `COC(=O)c1sc2nc3ccc(C)cc3cc2c1N` was tested, and the IC50 was 0.23 µM.
